Results published in PMC8596699 (Chemmedchem, 2021).

Target: T1, DMT1 (SLC11A2) (Homo sapiens, UniProt P49281)
T1 sequence (P49281 1-568): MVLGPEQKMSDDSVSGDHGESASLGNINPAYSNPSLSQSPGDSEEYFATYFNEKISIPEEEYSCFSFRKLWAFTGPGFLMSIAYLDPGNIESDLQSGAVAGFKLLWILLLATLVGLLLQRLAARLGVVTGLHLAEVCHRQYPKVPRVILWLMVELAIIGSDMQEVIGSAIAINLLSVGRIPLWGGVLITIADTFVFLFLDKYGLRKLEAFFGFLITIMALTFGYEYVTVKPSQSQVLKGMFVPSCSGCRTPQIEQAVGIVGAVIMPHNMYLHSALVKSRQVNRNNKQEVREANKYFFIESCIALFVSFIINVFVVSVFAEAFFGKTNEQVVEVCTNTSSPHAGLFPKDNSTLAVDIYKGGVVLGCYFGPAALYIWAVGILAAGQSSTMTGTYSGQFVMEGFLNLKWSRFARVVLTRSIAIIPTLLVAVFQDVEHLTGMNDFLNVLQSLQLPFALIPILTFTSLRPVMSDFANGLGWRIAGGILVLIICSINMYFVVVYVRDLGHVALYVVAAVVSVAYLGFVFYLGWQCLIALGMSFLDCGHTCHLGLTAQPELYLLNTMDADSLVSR
Experiment: Radioactive 55Fe uptake assay in HEK293 cells stably overexpressing DMT1
Format: cell-based
Procedure, shortened: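 HEK293 cells stably expressing human DMT1 (pIRES2 DsRed-Express2, geneticin 500 μg/mL) were seeded at 50,000 cells/well for 24 h. Cells were preincubated 5 min in uptake buffer, pH 5.5, with a range of test compound. ⁵⁵Fe²⁺ (1 μM) with ascorbate and unlabelled Fe²⁺ was then added for 15 min at room temperature. After ice-cold washes, uptake was read by scintillation counting as % of DMSO control. IC50 came from a 4-parameter logistic fit (two experiments in triplicate), and LE was derived from IC50.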

IC50: 525 ± 65 µM
ligand efficiency LE (from DMT1 IC50): 0.35 kcal^.mol^−1
SMILES: CC1CCc2sc(C(=O)O)cc2C1 (centres unmarked) [compound 2]
